The values below come from paper PMC3705663 (The Indian Journal of Medical Research, 2013).

Assay [1] deals with HIV-1 NL4.3. The experiment in a line: Inhibition of HIV infection in TZM-bl cells-based assay. The format is cell-based. Put shortly:
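TZM-bl cells (HeLa-derived, CD4/CCR5/CXCR4, LTR-driven luciferase) were seeded at 4 × 10^4/well overnight. HIV-1 NL4.3 (MOI 0.05) was pretreated with test compound for 1 h at 37°C, added to cells in duplicate for 4 h, then washed off with cold PBS. Cells were cultured 48 h in fresh medium with compound, lysed by freeze-thaw and read for luciferase. AZT served as positive control. % inhibition was taken versus untreated infected cells; IC50 by nonlinear fit.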

The test system of assay [2] is HIV-1 NL4.3. The experiment in a line: Inhibition of HIV infection in CEM-GFP cells-based assay. In kind it is cell-based. Put shortly:
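CEM-GFP cells (CD4+ T-lymphocytic line, GFP under HIV-1 LTR) were infected with HIV-1 NL4.3 at MOI 0.05. They were then plated at 2.0 × 10^5/well with varying test compound concentrations for up to 8 days. AZT served as positive control and solvents as negative controls. Cell lysates were read for GFP fluorescence (ex 485/em 520 nm). % inhibition was taken versus untreated infected cells, and IC50 was obtained by nonlinear curve fitting.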

Assay [3] concerns HIV integrase. The conditions noted are these: previous study; cited from earlier work.
For assay [4], the target named is HIV-1 integrase (Human immunodeficiency virus type 1 group M subtype B, UniProt P04585). The assay is described as follows: Integrase assay. In kind it is biochemical. Conditions: tested upto 50 μg/ml; positive control sodium azide; data not shown. Put shortly: (§1)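 Enzyme inhibition was measured with a commercial kit for each enzyme, following the manufacturer's instructions. Inhibition values are mean ± SEM of three independent experiments.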

Assay [5] has as its system HIV. Conditions: from other plant sources; cited from earlier work.
Assay [6] has as its target HIV-1 protease (Human immunodeficiency virus type 1 group M subtype B, UniProt P04585). The experiment in a line: Protease assay. In kind it is biochemical. The conditions noted are these: reference control saquinavir 1 μM. Put shortly: as §1
For assay [7], the target named is HIV-1 RT (Human immunodeficiency virus type 1 group M subtype B, UniProt P04585). The experiment in a line: Reverse transcriptase assay. In kind it is biochemical. Conditions: reference control nevirapine 1 μM. The method, boiled down:
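HIV-1 reverse transcriptase inhibition was measured with a commercial RT assay kit following the manufacturer's protocol. Data are mean ± SEM of three independent experiments.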

As for `O=c1oc2c(O)c(O)cc3c(=O)oc4c(O)c(O)cc1c4c23` [Ellagic acid (G), ellagic acid], the “anti-HIV activity (in words)” value in assay [1] is “consistent anti-HIV activity”; in assay [2], “consistent anti-HIV activity”; in assay [5] it was “reported for their anti-HIV activity”. The “HIV integrase inhibitory activity (in words)” value in assay [3] was “shown to have HIV integrase inhibitory activity”. Also, the “inhibition of HIV-1 integrase activity (in words)” value in assay [4] is “did not show any significant inhibition”. Also, the “inhibition of HIV-1 protease activity (in words)” value is recorded as “inhibited the HIV-1 protease activity” in assay [6] (listed as ellagic acid) and “dose-dependent inhibition” in assay [6] (listed as ellagic acid (compound G)).
Turning to `O=C(O)c1cc(O)c(O)c(O)c1` [Gallic acid (F), gallic acid], the “inhibition of HIV-1 RT activity (in words)” value in assay [7] is given as “dose dependent inhibition”. The “anti-HIV activity (in words)” value is “potent anti-HIV activity” in assay [1], “potent anti-HIV activity” in assay [2] and “reported for their anti-HIV activity” in assay [5]. The “inhibition of HIV-1 integrase activity (in words)” value in assay [4] is reported as “did not show any significant inhibition”.
For `C[C@@H]1O[C@@H](OC[C@H]2O[C@@H](Oc3c(-c4ccc(O)c(O)c4)oc4cc(O)cc(O)c4c3=O)[C@H](O)[C@@H](O)[C@@H]2O)[C@H](O)[C@H](O)[C@H]1O` [Rutin (E), rutin], the “anti-HIV activity (in words)” value in assay [1] and in assay [2] was “did not show any significant anti-HIV activity” in each case.
